# Calls of active or inactive are those of the source. No cut-off for these calls is given here.
# Experiments:
# [1] = Cytotoxicity against HELF cells assessed as after 3 days by Coulter counting analysis; format: cell-based; conditions: human; for MCC at 72 h / CC50 at 72 h: HELF cells; for CC50: helf, 72 h
# How it was run: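 HEL cells were seeded at 5 × 10^3 cells/well and allowed to grow for 24 h before compound dilutions were added. After 3 days at 37 °C, cells were counted with a Coulter Counter.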
# Human betaherpesvirus 5 = assay: Antiviral activity against human cytomegalovirus infected in HELF assessed as decrease in plaque formation after 7 days by microscopy; format: functional, organism-based; conditions: Human betaherpesvirus 5, HELF, 168 h
# How it was run: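 Confluent HEL fibroblasts were infected with HCMV Davis strain at 100 PFU per well. After 2 h, residual virus was removed and compound-containing medium was added in duplicate. Cells were incubated for 7 days at 37 °C, then ethanol-fixed and Giemsa-stained, and cytopathogenicity was scored microscopically.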
# Human alphaherpesvirus 3 [2] = assay: Antiviral activity against Thymidine kinase-positive Varicella-zoster virus Oka infected in HELF assessed as virus-induced cytopathogenicity after 5 days by microscopy; format: functional; conditions: Human alphaherpesvirus 3, strain Oka vaccine, 120 h
# Human alphaherpesvirus 3 [3] = assay: Antiviral activity against Thymidine kinase-deficient Varicella-zoster virus 07-1 infected in HELF assessed as virus-induced cytopathogenicity after 5 days by microscopy; format: functional, organism-based; conditions: Human alphaherpesvirus 3, 07-1, HELF, 120 h
# Influenza A virus [4] = assay: Antiviral activity against Influenza A virus H1N1 infected in MDCK assessed as virus-induced cytopathogenicity at 20 to 100 uM after 4 days by microscopy; format: functional, organism-based
# How it was run: (§1)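 Near-confluent MDCK (influenza) or confluent HEL monolayers were inoculated with 100 CCID50 of virus. After 1-h adsorption, residual virus was removed, and cells were incubated with fivefold serial dilutions of compound. Cytopathicity was scored microscopically once untreated infected controls reached complete CPE. Minimal cytotoxic concentration was read as microscopically visible alteration of cell morphology.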
# Influenza A virus [5] = assay: Antiviral activity against Influenza A virus infected in MDCK assessed as virus-induced cytopathogenicity at 20 to 100 uM after 4 days by microscopy; format: functional, organism-based; how it was run: as §1
# [6] = system: Mammalian orthoreovirus 1; assay: Antiviral activity against reovirus-1 infected in african green monkey Vero cells assessed as virus-induced cytopathogenicity at 20 to 100 uM after 4 days by microscopy; format: functional, organism-based
# How it was run: (§2)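 Confluent cell monolayers were inoculated with 100 CCID50 of virus. After 1 h of adsorption, residual virus was removed and cultures were incubated with fivefold serial compound dilutions. Cytopathicity was scored microscopically once it was complete in the untreated infected controls.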
# Feline coronavirus = assay: Antiviral activity against Feline coronavirus infected in CrFK assessed as virus-induced cytopathogenicity at 20 to 100 uM after 4 days by microscopy; format: functional, organism-based; how it was run: as §2
# [7] = system: Vesicular stomatitis virus; assay: Antiviral activity against Vesicular stomatitis virus infected in HELF assessed as virus-induced cytopathogenicity at 20 to 100 uM after 4 days by microscopy; format: functional, organism-based; how it was run: as §1
# Human respirovirus 3 = assay: Antiviral activity against parainfluenza-3 infected in african green monkey Vero cells assessed as virus-induced cytopathogenicity at 20 to 100 uM after 4 days by microscopy; format: functional, organism-based; how it was run: as §2
# Influenza A virus [8] = assay: Antiviral activity against Influenza A virus H3N2 infected in MDCK assessed as virus-induced cytopathogenicity at 20 to 100 uM after 4 days by microscopy; format: functional, organism-based; how it was run: as §1
# Human alphaherpesvirus 2 = assay: Antiviral activity against Human herpesvirus 2 strain G infected in HELF assessed as virus-induced cytopathogenicity at 20 to 100 uM after 4 days by microscopy; format: functional, organism-based; how it was run: as §2
# Sindbis virus = assay: Antiviral activity against Sindbis virus infected in african green monkey Vero cells assessed as virus-induced cytopathogenicity at 20 to 100 uM after 4 days by microscopy; format: functional, organism-based; how it was run: as §2
# Human alphaherpesvirus 1 = assay: Antiviral activity against Human herpesvirus 1 strain KOS infected in HELF assessed as virus-induced cytopathogenicity at 20 to 100 uM after 4 days by microscopy; format: functional, organism-based; how it was run: as §2
# Coxsackievirus B4 = assay: Antiviral activity against coxsackievirus B4 infected in african green monkey Vero cells assessed as virus-induced cytopathogenicity at 20 to 100 uM after 4 days by microscopy; format: functional, organism-based; how it was run: as §2
Compound,MCC at 72 h [1] [µM],EC50 (Human betaherpesvirus 5) [µM],CC50 [1] [µM],other results
CC(C)CNC(=O)[C@H](C)NC(=O)[C@@]1(Cc2ccccc2)CCN1C(=O)OCc1ccccc1,> 100,> 100,–,–
CC(C)[C@H](NC(=O)[C@@]1(Cc2ccccc2)CCN1C(=O)OCc1ccccc1)C(N)=O,> 100,> 100,85,–
C[C@H](NC(=O)[C@]1(Cc2ccccc2)CCN1C(=O)CCc1ccccc1)C(N)=O,100,> 100,–,CC50 at 72 h [1]: > 100 µM
C[C@H](NC(=O)[C@@]1(Cc2ccccc2)CCN1C(=O)OCc1ccccc1)C(=O)NC1CCCCC1,100,> 20,46,–
C[C@H](NC(=O)[C@@]1(Cc2ccccc2)CCN1C(=O)OCc1ccccc1)C(=O)N(C)C,> 100,> 100,–,–
C[C@H](NC(=O)[C@]1(Cc2ccccc2)CCN1C(=O)Oc1ccccc1)C(N)=O,> 100,> 20,> 100,IC50 (Human alphaherpesvirus 3 [2]): 69 µM; IC50 (Human alphaherpesvirus 3 [3]): 858 µM
C[C@H](NC(=O)[C@]1(Cc2ccccc2)CCN1C(=O)NCc1ccccc1)C(N)=O,> 100,> 100,> 100,–
C[C@H](NC(=O)[C@H](Cc1ccccc1)NC(=O)OCc1ccccc1)C(=O)NC(C)(C)C,> 100,> 100,> 100,–
NC(=O)[C@H](Cc1ccccc1)NC(=O)[C@@]1(Cc2ccccc2)CCN1C(=O)OCc1ccccc1,100,> 20,37,–
C[C@@H](NC(=O)[C@@]1(Cc2ccccc2)CCN1C(=O)OCc1ccccc1)C(N)=O,> 100,> 100,> 100,–
C[C@H](NC(=O)[C@]1(Cc2ccccc2)CCN1C(=O)Oc1cccc2ccccc12)C(N)=O,> 100,45,> 100,IC50 (Human alphaherpesvirus 3 [2]): 47.7 µM; IC50 (Human alphaherpesvirus 3 [3]): 47.7 µM
NC(=O)[C@H](Cc1ccccc1)NC(=O)[C@]1(Cc2ccccc2)CCN1C(=O)OCc1ccccc1,100,> 20,33,–
C[C@H](NC(=O)[C@@]1(Cc2ccccc2)CCN1C(=O)OCc1ccccc1)C(=O)NC(C)(C)C (mixture of isomers),> 100,49,> 100,IC50 (Human alphaherpesvirus 3 [2]): 63 µM; IC50 (Human alphaherpesvirus 3 [3]): 60 µM
C[C@H](NC(=O)[C@]1(Cc2ccccc2)CCN1C(=O)OCc1ccccc1)C(=O)NC1CCCCC1,> 100,> 100,> 100,–
C[C@H](NC(=O)[C@]1(Cc2ccccc2)CCN1C(=O)OCC1c2ccccc2-c2ccccc21)C(N)=O,20,> 4,14,Activity (Influenza A virus [4]): inactive; Activity (Influenza A virus [5]): inactive; Activity [6]: inactive; Activity (Feline coronavirus): inactive; Activity [7]: inactive; Activity (Human respirovirus 3): inactive; Activity (Influenza A virus [8]): inactive; Activity (Human alphaherpesvirus 2): inactive; Activity (Sindbis virus): inactive; Activity (Human alphaherpesvirus 1): inactive; Activity (Coxsackievirus B4): inactive
CC(C)[C@H](NC(=O)[C@]1(Cc2ccccc2)CCN1C(=O)OCc1ccccc1)C(N)=O,> 100,–,100,–
C[C@H](NC(=O)[C@]1(Cc2ccccc2)CCN1C(=O)OCc1ccc([N+](=O)[O-])cc1)C(N)=O,100,> 20,–,IC50 (Human alphaherpesvirus 3 [2]): > 100 µM; CC50 at 72 h [1]: > 100 µM; IC50 (Human alphaherpesvirus 3 [3]): 67 µM

Compound,MCC at 72 h [1] [µM],EC50 (Human betaherpesvirus 5) [µM],CC50 [1] [µM],other results
C[C@H](NC(=O)[C@]1(Cc2ccccc2)CCN1C(=O)OCc1ccccc1)C(=O)NC(C)(C)C,> 100,45,–,IC50 (Human alphaherpesvirus 3 [3]): 62.5 µM
C[C@H](NC(=O)[C@@]1(Cc2ccccc2)CCN1C(=O)OCc1ccccc1)C(=O)NCc1ccccc1 (racemic),≥ 20,> 4,42,–
NC(=O)[C@H](CCC(=O)O)NC(=O)C1(Cc2ccccc2)CCN1C(=O)OCc1ccccc1 (mixture of isomers),> 100,> 100,> 100,–
C[C@H](NC(=O)[C@]1(Cc2ccccc2)CCN1C(=O)N[C@@H](C)c1ccccc1)C(N)=O,> 100,> 100,> 100,–
Nc1nc2c(ncn2COCCO)c(=O)[nH]1 [ACYCLOVIR],> 1780,–,> 1780,–
NCCCC[C@H](NC(=O)C1(Cc2ccccc2)CCN1C(=O)OCc1ccccc1)C(N)=O (mixture of isomers),> 100,> 100,> 100,–
C[C@H](NC(=O)[C@]1(Cc2ccccc2)CCN1C(=O)OCc1ccccc1)C(=O)NCc1ccccc1,100,> 20,–,–
CC(C)C[C@H](NC(=O)[C@@]1(Cc2ccccc2)CCN1C(=O)OCc1ccccc1)C(N)=O,> 100,45,66,–
Nc1nc(O)c2ncn(COC(CO)CO)c2n1 [GANCICLOVIR],≥ 1580,7,580,–
CC(C)C[C@H](NC(=O)[C@]1(Cc2ccccc2)CCN1C(=O)OCc1ccccc1)C(N)=O,100,> 20,50,–
C[C@H](NC(=O)[C@]1(Cc2ccccc2)CCN1C(=O)OCc1ccccc1Cl)C(N)=O,> 100,> 20,> 100,–
C[C@H](NC(=O)[C@]1(Cc2ccccc2)CCN1S(=O)(=O)c1ccc2ccccc2c1)C(N)=O,> 100,> 100,> 100,IC50 (Human alphaherpesvirus 3 [2]): > 100 µM; IC50 (Human alphaherpesvirus 3 [3]): 76.5 µM
CC(C)CNC(=O)[C@H](C)NC(=O)[C@]1(Cc2ccccc2)CCN1C(=O)OCc1ccccc1,> 100,63,> 100,IC50 (Human alphaherpesvirus 3 [2]): > 100 µM; IC50 (Human alphaherpesvirus 3 [3]): 64.8 µM
C[C@H](NC(=O)[C@]1(Cc2ccccc2)CCN1C(=O)OCc1ccccc1)C(N)=O,> 50,32,50,–
C[C@H](NC(=O)[C@H](Cc1ccccc1)NC(=O)OCc1ccccc1)C(N)=O,> 100,> 100,> 100,–
C[C@H](NC(=O)[C@]1(Cc2ccccc2)CCN1C(=O)OCc1ccccc1)C(=O)N(C)C,> 100,> 100,> 100,–
C[C@@H](NC(=O)[C@]1(Cc2ccccc2)CCN1C(=O)OCc1ccccc1)C(N)=O,> 100,63,36,–

# From ChEMBL document CHEMBL1671794, “Synthesis and SAR studies on azetidine-containing dipeptides as HCMV inhibitors” (Bioorg Med Chem, 2011)
